Source: ChEMBL document CHEMBL1158762, “Antineoplastic agents. 534. isolation and structure of sansevistatins 1 and 2 from the African Sansevieria ehrenbergii” (2005)
Values after ≈ are worked out from the molar mass of the structure shown. Active and inactive are the calls of the source. The rule behind the calls is not given here.

Tests used:
[1] = tested on: Neisseria gonorrhoeae; test: Antimicrobial activity against Neisseria gonorrhoeae at 64 ug/mL by broth micro dilution assay; assay type: functional, organism-based
[2] = tested on: NCI-H460; test: Growth inhibition of human NCI-H460 cells after 48 hrs; assay type: functional; conditions: NCI-H460, 48 h
Procedure, shortened: (§1)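 NCI sulforhodamine B assay. Cells in RPMI1640 with 5% fetal bovine serum were seeded and incubated 24 h, then exposed to serial dilutions for 48 h. Plates were TCA-fixed, SRB-stained and read for optical density. GI50 is the concentration giving 50% reduction in net protein increase, calculated from OD data.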

[3] = tested on: Stenotrophomonas maltophilia; test: Antimicrobial activity against Stenotrophomonas maltophilia at 64 ug/mL by broth micro dilution assay; assay type: functional, organism-based
[4] = tested on: DU-145; test: Growth inhibition of human DU145 cells after 48 hrs; assay type: functional; conditions: DU-145, 48 h; procedure, shortened: as §1
[5] = tested on: MCF7; test: Growth inhibition of human MCF7 cells after 48 hrs; assay type: functional; conditions: MCF7, 48 h; procedure, shortened: as §1
[6] = tested on: Micrococcus luteus; test: Antimicrobial activity against Micrococcus luteus presque Isle 456 at 64 ug/mL by broth micro dilution assay; assay type: functional, organism-based
[7] = tested on: Streptococcus pneumoniae; test: Antimicrobial activity against Streptococcus pneumoniae ATCC 6303 by broth micro dilution assay; assay type: functional
[8] = tested on: KM-20L2; test: Growth inhibition of human KM20L2 cells after 48 hrs; assay type: functional; conditions: KM-20L2, 48 h; procedure, shortened: as §1
[9] = tested on: P388; test: Growth inhibition of mouse P388 cells after 48 hrs; assay type: functional; conditions: P388, 48 h, read-out: ED50 (the source's name)
Procedure, shortened: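 Murine P388 leukemia cells were preincubated 24 h in Fisher medium with 10% horse serum, then exposed to serial compound dilutions for 48 h. Cells were counted on an electronic particle counter, and ED50 for growth inhibition was calculated from the counts.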

[10] = tested on: SF-268; test: Growth inhibition of human SF268 cells after 48 hrs; assay type: functional; conditions: SF-268, 48 h; procedure, shortened: as §1
[11] = tested on: Cryptococcus neoformans; test: Antimicrobial activity against Cryptococcus neoformans ATCC 90112 by broth micro dilution assay; assay type: functional
[12] = tested on: Enterobacter cloacae; test: Antimicrobial activity against Enterobacter cloacae at 64 ug/mL by broth micro dilution assay; assay type: functional, organism-based
[13] = tested on: Staphylococcus aureus; test: Antimicrobial activity against Staphylococcus aureus at 64 ug/mL by broth micro dilution assay; assay type: functional, organism-based
[14] = tested on: Escherichia coli; test: Antimicrobial activity against Escherichia coli at 64 ug/mL by broth micro dilution assay; assay type: functional, organism-based
[15] = tested on: Candida albicans; test: Antimicrobial activity against Candida albicans ATCC 90028 by broth micro dilution assay; assay type: functional
[16] = tested on: BXPC-3; test: Growth inhibition of humanBxPC3 cells after 48 hrs; assay type: functional; conditions: Homo sapiens, BXPC-3, 48 h; procedure, shortened: as §1
[17] = tested on: Enterococcus faecalis; test: Antimicrobial activity against Enterococcus faecalis at 64 ug/mL by broth micro dilution assay; assay type: functional, organism-based
[18] = tested on: Micrococcus luteus; test: Antimicrobial activity against Micrococcus luteus presque Isle 456 by broth micro dilution assay; assay type: functional
Procedure, shortened: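 NCCLS broth microdilution. Compounds reconstituted in a small volume of sterile DMSO and diluted in the appropriate medium immediately before testing. MIC read as the lowest concentration giving no visible growth (optically clear). Assays repeated on separate days.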

[19] = tested on: Streptococcus pneumoniae; test: Antimicrobial activity against Streptococcus pneumoniae ATCC 6303 at 64 ug/mL by broth micro dilution assay; assay type: functional, organism-based
[20] = tested on: Candida albicans; test: Antimicrobial activity against Candida albicans ATCC 90028 at 64 ug/mL by broth micro dilution assay; assay type: functional, organism-based
[21] = tested on: Cryptococcus neoformans; test: Antimicrobial activity against Cryptococcus neoformans ATCC 90112 at 64 ug/mL by broth micro dilution assay; assay type: functional, organism-based

C[C@@H]1CC[C@@]2(OC1)O[C@H]1C[C@H]3[C@@H]4CC=C5C[C@@H](O[C@@H]6O[C@H](CO)[C@@H](O)[C@H](O)[C@H]6O[C@@H]6O[C@@H](C)[C@H](O)[C@@H](O)[C@H]6O)CC[C@]5(C)[C@H]4CC[C@]3(C)[C@H]1[C@@H]2C [OPHIOPOGONIN C]
Activity [1]: inactive | GI50 [2]: 1.8 µg/mL (≈ 2.49 µM) | Activity [3]: inactive | GI50 [4]: 1.6 µg/mL (≈ 2.21 µM) | GI50 [5]: 2 µg/mL (≈ 2.77 µM) | Activity [6]: inactive | MIC [7]: 16 µg/mL (≈ 22.1 µM) | GI50 [8]: 1.7 µg/mL (≈ 2.35 µM) | EC50 [9]: 1.5 µg/mL (≈ 2.07 µM) | GI50 [10]: 1.8 µg/mL (≈ 2.49 µM) | MIC [11]: 1 µg/mL (≈ 1.38 µM) | Activity [12]: inactive | Activity [13]: inactive | Activity [14]: inactive | MIC [15]: 2 µg/mL (≈ 2.77 µM) | GI50 [16]: 1.8 µg/mL (≈ 2.49 µM) | Activity [17]: inactive

C[C@@H]1CC[C@@]2(OC1)O[C@H]1C[C@H]3[C@@H]4CC=C5C[C@@H](O[C@@H]6O[C@H](CO)[C@@H](O[C@@H]7O[C@@H](C)[C@H](O)[C@@H](O)[C@H]7O)[C@H](O)[C@H]6O[C@@H]6O[C@@H](C)[C@H](O)[C@@H](O)[C@H]6O)CC[C@]5(C)[C@H]4CC[C@]3(C)[C@H]1[C@@H]2C [DIOSCIN]
Activity [1]: inactive | GI50 [2]: 1.6 µg/mL (≈ 1.84 µM) | Activity [3]: inactive | GI50 [4]: 1.6 µg/mL (≈ 1.84 µM) | GI50 [5]: 1.6 µg/mL (≈ 1.84 µM) | MIC [7]: 32 µg/mL (≈ 36.8 µM) | GI50 [8]: 1.6 µg/mL (≈ 1.84 µM) | EC50 [9]: 1.5 µg/mL (≈ 1.73 µM) | GI50 [10]: 1.2 µg/mL (≈ 1.38 µM) | MIC [11]: 1 µg/mL (≈ 1.15 µM) | Activity [12]: inactive | Activity [13]: inactive | MIC [18]: 4 µg/mL (≈ 4.6 µM) | Activity [14]: inactive | MIC [15]: 2 µg/mL (≈ 2.3 µM) | GI50 [16]: 1.1 µg/mL (≈ 1.27 µM) | Activity [17]: inactive

C=C1CC[C@@]2(OC1)O[C@H]1C[C@H]3[C@@H]4CC=C5C[C@@H](O[C@@H]6O[C@H](CO)[C@@H](O[C@@H]7O[C@@H](C)[C@H](O)[C@@H](O)[C@H]7O)[C@H](O)[C@H]6O[C@@H]6O[C@@H](C)[C@H](O)[C@@H](O)[C@H]6O)CC[C@]5(C)[C@H]4CC[C@]3(C)[C@H]1[C@@H]2C [SANSEVISTATIN 1]
Activity [1]: inactive | GI50 [2]: 0.43 µg/mL (≈ 0.496 µM) | Activity [3]: inactive | GI50 [4]: 1 µg/mL (≈ 1.15 µM) | GI50 [5]: 1.1 µg/mL (≈ 1.27 µM) | Activity [6]: inactive | Activity [19]: inactive | GI50 [8]: 0.47 µg/mL (≈ 0.542 µM) | EC50 [9]: 1.6 µg/mL (≈ 1.85 µM) | GI50 [10]: 1.3 µg/mL (≈ 1.5 µM) | MIC [11]: 1 µg/mL (≈ 1.15 µM) | Activity [12]: inactive | Activity [13]: inactive | Activity [14]: inactive | MIC [15]: 2 µg/mL (≈ 2.31 µM) | GI50 [16]: 1.1 µg/mL (≈ 1.27 µM) | Activity [17]: inactive

C[C@@H]1CC[C@@]2(OC1)O[C@H]1C[C@H]3[C@@H]4CC=C5C[C@@H](O[C@@H]6O[C@H](CO)[C@@H](O[C@@H]7OC[C@@H](O)[C@H](O)[C@H]7O)[C@H](O)[C@H]6O[C@@H]6O[C@@H](C)[C@H](O)[C@@H](O)[C@H]6O)CC[C@]5(C)[C@H]4CC[C@]3(C)[C@H]1[C@@H]2C
Activity [1]: inactive | GI50 [2]: 1.2 µg/mL (≈ 1.4 µM) | Activity [3]: inactive | GI50 [4]: 1.1 µg/mL (≈ 1.29 µM) | GI50 [5]: 1.4 µg/mL (≈ 1.64 µM) | Activity [6]: inactive | Activity [19]: inactive | GI50 [8]: 0.5 µg/mL (≈ 0.585 µM) | EC50 [9]: 2.6 µg/mL (≈ 3.04 µM) | GI50 [10]: 1.3 µg/mL (≈ 1.52 µM) | MIC [11]: 2 µg/mL (≈ 2.34 µM) | Activity [12]: inactive | Activity [13]: inactive | Activity [14]: inactive | MIC [15]: 4 µg/mL (≈ 4.68 µM) | GI50 [16]: 1.7 µg/mL (≈ 1.99 µM) | Activity [17]: inactive

C[C@@H]1CC[C@@]2(OC1)O[C@H]1C[C@H]3[C@@H]4CC=C5C[C@@H](O)CC[C@]5(C)[C@H]4CC[C@]3(C)[C@H]1[C@@H]2C [DISOGENIN]
Activity [1]: inactive | GI50 [2]: > 10 µg/mL | Activity [3]: inactive | GI50 [4]: 8.5 µg/mL (≈ 20.5 µM) | GI50 [5]: > 10 µg/mL | Activity [19]: inactive | Activity [20]: inactive | GI50 [8]: > 10 µg/mL | EC50 [9]: 4.3 µg/mL (≈ 10.4 µM) | GI50 [10]: > 10 µg/mL | Activity [12]: inactive | Activity [21]: inactive | Activity [13]: inactive | MIC [18]: 32 µg/mL (≈ 77.2 µM) | Activity [14]: inactive | GI50 [16]: > 10 µg/mL | Activity [17]: inactive

C[C@@H]1CC[C@@]2(OC1)O[C@H]1C[C@H]3[C@@H]4[C@H](O)C=C5C[C@@H](O[C@@H]6O[C@H](CO)[C@@H](O)[C@H](O)[C@H]6O[C@@H]6O[C@@H](C)[C@H](O)[C@@H](O)[C@H]6O)CC[C@]5(C)[C@H]4CC[C@]3(C)[C@H]1[C@@H]2C [SANSEVIERIN A]
Activity [1]: inactive | GI50 [2]: > 10 µg/mL | Activity [3]: inactive | GI50 [4]: > 10 µg/mL | GI50 [5]: > 10 µg/mL | Activity [6]: inactive | Activity [19]: inactive | GI50 [8]: > 10 µg/mL | EC50 [9]: > 10 µg/mL | GI50 [10]: > 10 µg/mL | MIC [11]: 64 µg/mL (≈ 86.6 µM) | Activity [12]: inactive | Activity [13]: inactive | Activity [14]: inactive | MIC [15]: 64 µg/mL (≈ 86.6 µM) | GI50 [16]: > 10 µg/mL | Activity [17]: inactive

C[C@@H]1CC[C@@]2(OC1)O[C@H]1C[C@H]3[C@@H]4CC=C5C[C@@H](O[C@@H]6O[C@H](CO)[C@@H](O[C@@H]7OC[C@H](O)[C@H](O)[C@H]7O)[C@H](O)[C@H]6O[C@@H]6O[C@@H](C)[C@H](O)[C@@H](O)[C@H]6O)CC[C@]5(C)[C@H]4CC[C@]3(C)[C@H]1[C@@H]2C [SANSEVISTATIN 2]
Activity [1]: inactive | GI50 [2]: 0.26 µg/mL (≈ 0.304 µM) | Activity [3]: inactive | GI50 [4]: 0.42 µg/mL (≈ 0.491 µM) | GI50 [5]: 0.62 µg/mL (≈ 0.725 µM) | Activity [6]: inactive | Activity [20]: inactive | MIC [7]: 32 µg/mL (≈ 37.4 µM) | GI50 [8]: 0.22 µg/mL (≈ 0.257 µM) | EC50 [9]: 1.7 µg/mL (≈ 1.99 µM) | GI50 [10]: 0.68 µg/mL (≈ 0.795 µM) | MIC [11]: 1 µg/mL (≈ 1.17 µM) | Activity [12]: inactive | Activity [13]: inactive | Activity [14]: inactive | GI50 [16]: 0.93 µg/mL (≈ 1.09 µM) | Activity [17]: inactive
